What was measured:
Format in all cases: functional
Rattus norvegicus [1] = species: Rattus norvegicus; assay: In vitro inhibitory concentration that relaxes KCL induced contraction in rat detrusor strips by 50%
In short: (§1)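 Female Sprague-Dawley rat (250-350 g) detrusor strips, 4-5 mm by 10 mm, pretensioned 0.25-0.5 g in a tissue bath and contracted with an additional 15 mM KCl. Compounds added as cumulative concentrations to steady state. Contractility measured as 5 min area under the contraction curve per concentration; IC50 is the concentration relaxing KCl-induced contraction by 50%. Glyburide added at end.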

Rattus norvegicus [2] = species: Rattus norvegicus; assay: In vitro inhibitory concentration that relaxes KCL induced contraction in rat detrusor strips by 50%; contracted; in short: as §1
Rattus norvegicus [3] = assay: Effective dose in vivo for reduction in MAP in normotensive rat model after oral administration
In short: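 Normotensive rats given test compound orally in a separate group from the efficacy animals. Mean arterial pressure and heart rate recorded after dosing, with maximum % change in MAP from initial values reported. ED20 is the oral dose causing a 20% drop in MAP.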

Rattus norvegicus [4] = assay: Effective dose in vivo for reduction in the frequency of spontaneous bladder contractions in the rat oral administration
[5] = Selectivity ratio of MAP ED20/bladder ED50
In short: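 Ratio of the oral ED20 for a 20% MAP drop in normotensive rats to the oral ED50 for a 50% reduction in spontaneous bladder contraction frequency in the urethral-obstructed rat instability model.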

Rattus norvegicus [6] = species: Rattus norvegicus; assay: In vitro inhibitory concentration that relaxes KCL induced contraction in rat detrusor strips by 50%; NE=no effect; in short: as §1

IC50 (Rattus norvegicus [1]; Rattus norvegicus) [µM]	Structure (SMILES)	also measured
11.5	N#Cc1ccc(Nc2c(NC3CCCC3)c(=O)c2=O)cc1	–
2.1	CCC(C)/N=c1\c(O)c(O)\c1=N/c1ccc(C#N)cc1 (centres undefined)	–
> 30	COC(=O)c1ccc(Nc2c(NC(C)C(C)(C)C)c(=O)c2=O)cc1 (centres undefined)	–
0.56	CC(C)(C)/N=c1\c(O)c(O)\c1=N/c1ccc(C#N)cc1	–
> 30	CC[C@H](/N=c1\c(O)c(O)\c1=N/c1ccc(C#N)cc1)c1ccccc1	–
0.93	C[C@](O)(C(=O)Nc1ccc(C(=O)c2ccccc2)cc1)C(F)(F)F [ZD-6169]	ED20 (Rattus norvegicus [3]): 6.96 mg/kg; ED50 (Rattus norvegicus [4]): 2.4 mg/kg; Ratio [5]: 2.9
> 30	Nc1c(Nc2cccnc2)c(=O)c1=O	–
> 30	CC(C)(/N=c1\c(O)c(O)\c1=N/c1ccc(C#N)cc1)c1ccccc1	–
0.09	CCc1cc(C#N)ccc1Nc1c(N[C@H](C)C(C)(C)C)c(=O)c1=O	ED20 (Rattus norvegicus [3]): 2.3 mg/kg; ED50 (Rattus norvegicus [4]): 0.13 mg/kg; Ratio [5]: 17.7
4.78	C[C@@H](/N=c1\c(O)c(O)\c1=N/c1ccc(C#N)cc1C(=O)c1ccccc1)C(C)(C)C	–
> 30	CC(/N=c1\c(O)c(O)\c1=N/c1ccc(C#N)cc1)c1ccc(OC(F)(F)F)cc1 (centres undefined)	–
> 30	C/N=c1\c(O)c(O)\c1=N/c1ccc(C#N)cc1	–
2.4	COc1ccc(Nc2c(NC(C)C(C)(C)C)c(=O)c2=O)cc1 (centres undefined)	–
14.3	N#Cc1ccc(/N=c2\c(O)c(O)\c2=N/C(CO)c2ccccc2)cc1 (centres undefined)	–
> 30	C[C@H](/N=c1\c(O)c(O)\c1=N/c1ccc(C#N)cc1)c1ccccc1	–
> 30	CC(/N=c1\c(O)c(O)\c1=N/c1ccc(-c2ccccc2)cc1)C(C)(C)C (centres undefined)	–
4	N#Cc1ccc(Nc2c(NC(c3ccccc3)C(F)(F)F)c(=O)c2=O)cc1 (centres undefined)	–
> 30	N#Cc1ccc(Nc2c(NC3CCCCC3)c(=O)c2=O)cc1	–
> 30	CC(C)(C)C/N=c1\c(O)c(O)\c1=N/c1ccc(C#N)cc1	–
0.056	C[C@@H](/N=c1\c(O)c(O)\c1=N/c1ccc(C#N)cc1)c1ccccc1	–
> 30	N#Cc1ccc(Nc2c(NCc3ccccc3)c(=O)c2=O)cc1	–
> 30	CCC(C)(C)/N=c1\c(O)c(O)\c1=N/c1ccc(C#N)cc1	–
17.6	CCc1cc(Nc2c(N[C@H](C)C(C)(C)C)c(=O)c2=O)ccc1C#N	–
13.7	CC(C)/N=c1\c(O)c(O)\c1=N/c1ccc(C#N)cc1	–
22.5	CC[C@@H](/N=c1\c(O)c(O)\c1=N/c1ccc(C#N)cc1)c1ccccc1	–
> 30	Cc1ccc(C(C)/N=c2\c(O)c(O)\c2=N/c2ccc(C#N)cc2)cc1 (centres undefined)	–
3.34	CCC(CC)/N=c1\c(O)c(O)\c1=N/c1ccc(C#N)cc1	–
> 30	CSc1ccc(Nc2c(NC(C)C(C)(C)C)c(=O)c2=O)cc1 (centres undefined)	–

Continued, compound first:

Structure (SMILES)	IC50 (Rattus norvegicus [1]; Rattus norvegicus) [µM]	also measured
CC(/N=c1\c(O)c(O)\c1=N/c1ccc(CC#N)cc1)C(C)(C)C (centres undefined)	0.34	–
COc1cc(C#N)ccc1/N=c1\c(O)c(O)\c1=N/[C@H](C)C(C)(C)C	0.29	–
C[C@@H](/N=c1\c(O)c(O)\c1=N/c1ccc(C#N)cc1O)C(C)(C)C	6.05	–
C[C@@H](/N=c1\c(O)c(O)\c1=N/c1ccc(C#N)cc1)C(C)(C)C (stereo in doubt; 42)	–	IC50 (Rattus norvegicus [1]): 0.37 µM
CC(/N=c1\c(O)c(O)\c1=N/c1cccnc1)C(C)(C)C (centres undefined)	1.95	–
CC(/N=c1\c(O)c(O)\c1=N/c1ccccn1)C(C)(C)C (centres undefined)	–	IC50 (Rattus norvegicus [2]): contracted
CC(C)(C)/N=c1\c(O)c(O)\c1=N/c1cnc2ccccc2c1	> 30	–
CC(/N=c1\c(O)c(O)\c1=N/c1ccc(C(F)(F)F)cc1)C(C)(C)C (centres undefined)	> 30	–
C[C@@H](/N=c1\c(O)c(O)\c1=N/c1ccc(C#N)c(Cl)c1)C(C)(C)C	4.3	–
C[C@@H](/N=c1\c(O)c(O)\c1=N/c1ccc(C#N)c2c1CCCC2)C(C)(C)C	0.67	–
CC(=O)c1ccc(/N=c2\c(O)c(O)\c2=N/C(C)C(C)(C)C)cc1 (centres undefined)	21.2	–
COc1cc(/N=c2\c(O)c(O)\c2=N/C(C)C(C)(C)C)c2ncccc2c1 (centres undefined)	> 30	–
C[C@@H](/N=c1\c(O)c(O)\c1=N/c1ccc(C#N)c(O)c1)C(C)(C)C	–	IC50 (Rattus norvegicus [6]): Not Active
CC(C)(C)/N=c1\c(O)c(O)\c1=N/c1cccc2cnccc12	1.84	–
CCCc1cc(C#N)ccc1/N=c1\c(O)c(O)\c1=N/[C@H](C)C(C)(C)C	23.1	–
CC(/N=c1\c(O)c(O)\c1=N/c1ccc(C#N)cc1)c1ccc(F)cc1 (centres undefined)	–	IC50 (Rattus norvegicus [6]): Not Active
CC(/N=c1\c(O)c(O)\c1=N/c1cccnc1O)C(C)(C)C (centres undefined)	> 30	–
C[C@@H](/N=c1\c(O)c(O)\c1=N/c1ccc(C#N)cc1)C1CCCCC1	2.6	–
CC(/N=c1\c(O)c(O)\c1=N/c1ccc(S(C)(=O)=O)cc1)C(C)(C)C (centres undefined)	> 30	–
CC(/N=c1\c(O)c(O)\c1=N/c1ccc(Br)cc1)C(C)(C)C (centres undefined)	1.26	–
CC(C)(C)/N=c1\c(O)c(O)\c1=N/c1cccnc1Cl	1.77	–
CC(/N=c1\c(O)c(O)\c1=N/c1cncc(Br)c1)C(C)(C)C (centres undefined)	11.7	–
CC(/N=c1\c(O)c(O)\c1=N/c1ccc(C#N)cc1)c1ccc([N+](=O)[O-])cc1 (centres undefined)	–	IC50 (Rattus norvegicus [6]): Not Active
Cc1cc(C#N)ccc1/N=c1\c(O)c(O)\c1=N/[C@H](C)C(C)(C)C	1.08	–
CC(/N=c1\c(O)c(O)\c1=N/c1cnc2ccccc2c1)C(C)(C)C (centres undefined)	> 30	–
Cc1cc(/N=c2\c(O)c(O)\c2=N/[C@H](C)C(C)(C)C)ccc1C#N	0.63	–
CC(C)C(C)/N=c1\c(O)c(O)\c1=N/c1ccc(C#N)cc1 (centres undefined)	1.9	–

Structure (SMILES)	IC50 (Rattus norvegicus [1]; Rattus norvegicus) [µM]	also measured
N#Cc1ccc(Nc2c(NC3CC4CCC3C4)c(=O)c2=O)cc1 (stereo in doubt; 58)	–	IC50 (Rattus norvegicus [1]): > 30 µM
CC(/N=c1\c(O)c(O)\c1=N/c1cccc2cccnc12)C(C)(C)C (centres undefined)	8.1	–
COc1ccc(C(C)/N=c2\c(O)c(O)\c2=N/c2ccc(C#N)cc2)cc1 (centres undefined)	–	IC50 (Rattus norvegicus [2]): contracted
CC(/N=c1\c(O)c(O)\c1=N/c1ccc(OC(F)(F)F)cc1)C(C)(C)C (centres undefined)	> 30	–
CC(C)(C)/N=c1\c(O)c(O)\c1=N/c1cccnc1	2.8	–
CCCCCCC/N=c1\c(O)c(O)\c1=N/c1ccc(C#N)cc1	> 30	–
CC(/N=c1\c(O)c(O)\c1=N/c1ccncc1)C(C)(C)C (centres undefined)	1.36	–
CC(/N=c1\c(O)c(O)\c1=N/c1ccccc1C#N)C(C)(C)C (centres undefined)	> 30	–
N#Cc1ccc(Nc2c(NC3CCCCCC3)c(=O)c2=O)cc1	–	IC50 (Rattus norvegicus [2]): contracted
N#Cc1ccc(Nc2c(NC3CC4CCC3C4)c(=O)c2=O)cc1 (stereo in doubt; 57)	–	IC50 (Rattus norvegicus [1]): 3.35 µM
CC(/N=c1\c(O)c(O)\c1=N/c1ccc(-n2ccnc2)cc1)C(C)(C)C (centres undefined)	> 30	–
CC(/N=c1\c(O)c(O)\c1=N/c1ccc(S(N)(=O)=O)cc1)C(C)(C)C (centres undefined)	> 30	–
CC1(C)Oc2ccc(OC(F)(F)F)cc2[C@@H](N2Cc3ccccc3C2=O)[C@@H]1O	–	ED20 (Rattus norvegicus [3]): 0.2 mg/kg; ED50 (Rattus norvegicus [4]): 0.3 mg/kg; Ratio [5]: 0.7
C[C@@H](/N=c1\c(O)c(O)\c1=N/c1ccc2c[nH]nc2c1)C(C)(C)C	4.6	–
C[C@H](/N=c1\c(O)c(O)\c1=N/c1ccc(C#N)cc1)C1CCCCC1	> 30	–
C[C@@H](/N=c1\c(O)c(O)\c1=N/c1ccc(C#N)cc1)C(C)(C)C (stereo in doubt; 43)	–	IC50 (Rattus norvegicus [1]): 24.3 µM
C[C@@H](/N=c1\c(O)c(O)\c1=N/c1ccc(C#N)cc1Br)C(C)(C)C	0.075	–
CC(C)(C)/N=c1\c(O)c(O)\c1=N/c1ccc2ncccc2c1	> 30	–
C[C@@H](/N=c1\c(O)c(O)\c1=N/c1cccnc1)C(C)(C)C	1.9	–
C[C@@H](/N=c1\c(O)c(O)\c1=N/c1ccncc1)C(C)(C)C	1.68	–
COc1ncccc1/N=c1\c(O)c(O)\c1=N/C(C)(C)C	2.56	–
C[C@@H](/N=c1\c(O)c(O)\c1=N/c1ccc(C#N)cc1Cl)C(C)(C)C	0.041	–
CC(/N=c1\c(O)c(O)\c1=N/c1ccccc1)C(C)(C)C (centres undefined)	5.4	–
CC(/N=c1\c(O)c(O)\c1=N/c1cccc(C#N)c1)C(C)(C)C (centres undefined)	3.05	–
CC(N/C(=N\C#N)Nc1ccncc1)C(C)(C)C (single isomer, unassigned; (+)) [PINACIDIL ANHYDROUS]	0.63	–
C[C@@H](/N=c1\c(O)c(O)\c1=N/c1ccc2[nH]ncc2c1)C(C)(C)C	0.74	–

— ChEMBL document CHEMBL1132984 (J Med Chem, 2000)
